In ChEMBL document CHEMBL5030510, “Designed β-Hairpins Inhibit LDH5 Oligomerization and Enzymatic Activity” (J Med Chem, 2021):
Activity calls are given as the source filed them. No cut-off for these calls is given here. Where a SMILES comes first, the peptide text is derived from it. Bridges are numbered along the chain shown (N, C = ends).

Key:
[1] = molecular target: T1, L-lactate dehydrogenase A chain (Homo sapiens, UniProt P00338); experiment: Inhibition of recombinant full length N-terminal His-tagged human LDHA oligomerization expressed in Escherichia coli at 150 uM at pH 2.5 to 7.4 measured after 2 hrs by SDS-PAGE analysis
Summary of the method: (§1)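 Oligomer state: LDHA (1.3 µM) acidified 2 min with 0.1 M glycine pH 2.5, then peptide added in 0.25 M phosphate pH 7.6, 1 mM EDTA, for 2 h at RT. Cross-linked with glutaraldehyde (5% stock), heated 3 min at 85 °C in LDS buffer, and run on 4–12% Bis-Tris gel in MES buffer.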

[2] = molecular target: T1, L-lactate dehydrogenase A chain; experiment: Binding affinity to recombinant full length N-terminal His-tagged human LDHA expressed in Escherichia coli assessed as reduction in fluorecence polarization at up to 10000 nM measured after 2 hrs by Alexa Fluor 488 based fluorescence polarization assay; conditions: dose nM <=10000, time 2.0 hrs
Summary of the method: (§2)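 Competition FP: LDH5 held 2 min in 0.1 M glycine pH 2.5, then inhibitor added at the reassociation step with Alexa488-labeled cGm peptide (final 12 nM) in 0.25 M phosphate pH 7.6, 1 mM EDTA, with 152.5 nM LDH5. Incubated 2 h at room temperature. FP read at ex 485/em 520 nm. 100% set by probe plus LDH5 alone.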

[3] = molecular target: T1, L-lactate dehydrogenase A chain; experiment: Binding affinity to recombinant full length N-terminal His-tagged human LDHA expressed in Escherichia coli at up to 100 uM measured after 2 hrs by Alexa Fluor 488 based fluorescence polarization assay; conditions: dose microM <=100, time 2.0 hrs; summary of the method: as §2
[4] = molecular target: T1, L-lactate dehydrogenase A chain; experiment: Binding affinity to recombinant full length N-terminal His-tagged human LDHA expressed in Escherichia coli at 12 nM measured after 2 hrs by Alexa Fluor 488 based fluorescence polarization assay relative to control
Summary of the method: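 Direct binding FP: LDH5 two-fold serial dilution from 3.375 µM in 0.01 M phosphate pH 7.4, 1 mM EDTA. Held 2 min in glycine pH 2.5, then labeled peptide added (final 12 nM) in 0.25 M phosphate pH 7.6, 1 mM EDTA. Incubated 2 h at RT. FP read at ex 485/em 520 nm. Saturation signal fitted by non-linear regression and set as 100% binding.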

[5] = molecular target: T1, L-lactate dehydrogenase A chain; experiment: Binding affinity to recombinant full length N-terminal His-tagged human LDHA expressed in Escherichia coli assessed as reduction in fluorecence polarization measured after 2 hrs by Alexa Fluor 488 based fluorescence polarization assay; summary of the method: as §2
[6] = molecular target: T1, L-lactate dehydrogenase A chain; experiment: Inhibition of recombinant full length N-terminal His-tagged human LDHA expressed in Escherichia coli using pyruvate as substrate and NADH as cofactor incubated for 2 hrs by fluorescence assay
Summary of the method: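 Reassociation activity assay: 900 nM LDHA stock in phosphate pH 7.4/EDTA/0.05% BSA, acidified 2 min with glycine pH 2.5/BSA. Peptide added in 0.25 M phosphate pH 7.6 and incubated 2 h at RT. Aliquot diluted, then pyruvate (3 mM final) and NADH (0.3 mM final) added. IC50 from dose-response fit.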

[7] = molecular target: T1, L-lactate dehydrogenase A chain; experiment: Inhibition of recombinant full length N-terminal His-tagged human LDHA oligomerization expressed in Escherichia coli at 90 to 150 uM at pH 2.5 to 7.4 measured after 2 hrs by SDS-PAGE analysis; conditions: dose 90-150 µM; summary of the method: as §1

O=C1N[C@](c2ccc(N3CCOCC3)cc2)(c2ccsc2)CC(O)=C1Sc1ccccc1Cl
inhibition [1]: inactive
Activity [2]: inactive

CC(C)C[C@@H]1NC(=O)[C@H](CCCNC(=N)N)NC(=O)[C@H](CCCNC(=N)N)NC(=O)[C@@H](NC(=O)[C@@H](N)CCCCN)CSSC[C@@H](C(=O)N[C@@H](CCCNC(=N)N)C(=O)NCC(=O)N[C@@H](CCCNC(=N)N)C(=O)O)NC(=O)[C@H](Cc2ccc(O)cc2)NC(=O)[C@H]([C@@H](C)O)NC(=O)[C@H](C(C)C)NC(=O)[C@@H]2CSSC[C@H](NC1=O)C(=O)N[C@@H](Cc1ccc(O)cc1)C(=O)N[C@@H](CCCNC(=N)N)C(=O)N[C@@H](CCC(N)=O)C(=O)N[C@@H](CCCNC(=N)N)C(=O)N2 (H-KCRRLCYRQRCVTYCRGR-OH; disulfide 2-15, 6-11)
Activity [3]: Active
Activity [4]: 50%
Activity [5]: Dose-Dependent Effect

CC(C)C[C@@H]1NC(=O)[C@H](CCCNC(=N)N)NC(=O)[C@H](CCCNC(=N)N)NC(=O)[C@@H](NC(=O)CN)CSSC[C@@H](C(=O)N[C@@H](CCCNC(=N)N)C(=O)NCC(=O)N[C@@H](CCCNC(=N)N)C(=O)O)NC(=O)[C@H](C(C)C)NC(=O)[C@H]([C@@H](C)O)NC(=O)[C@H](Cc2ccccc2)NC(=O)[C@@H]2CSSC[C@H](NC1=O)C(=O)N[C@@H](Cc1ccc(O)cc1)C(=O)N[C@@H](CCCNC(=N)N)C(=O)N[C@@H](Cc1ccccc1)C(=O)N[C@@H](Cc1c[nH]c3ccccc13)C(=O)N2 (H-GCRRLCYRFWCFTVCRGR-OH; disulfide 2-15, 6-11)
inhibition [1]: Active
IC50 [6]: 2.5 µM
inhibition [7]: Active
Activity [5]: Dose-Dependent Effect
